Test results published in ChEMBL document CHEMBL4513216, “Probing the Open Global Health Chemical Diversity Library for Multistage-Active Starting Points for Next-Generation Antimalarials” (ACS Infect Dis, 2020).

Assay: Toxicity liver stage against HepG2, at 10uM
Format: cell-based
Parameters: test concentration 10 uM, cell line HepG2-A16-CD81EGFP
Settings: human, HepG2-A16-CD81EGFP cells; read-out: INHIBITION
Summary of the method: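 Uninfected HepG2-A16-CD81EGFP cells, 3 × 10^3 per well, 1536-well, plated on prespotted compound at 10 μM final, parasite-free screening media added to match infected plates; puromycin 10 μM positive, DMSO 0.5% negative; run in parallel with 48 h PbLuc assay at 37 °C, 5% CO2; viability by CellTiter-Glo luminescence, normalized to controls.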

Row | Compound | cytotoxicity at 10 µM
1 | COCC(=O)N[C@H]1C[C@@H](Cc2cc(CN3CCCCC3)on2)C1(C)C | -8.12%
2 | Cc1cccc(CNC[C@H]2Cn3ccnc3CO2)n1 | 3.15%
3 | CCOc1cc(N2CCN(C(=O)c3ccc(OC)cc3)CC2)nc(C)n1 | -10.2%
4 | Cc1ccc(-c2csc3c(=O)[nH]c(N4CCCC(C(N)=O)C4)nc23)cc1 (stereo unspecified) | -3.09%
5 | Cc1ccc(S(=O)(=O)NCC(O)c2ccoc2)s1 (stereo unspecified) | -8.18%
6 | CCn1c2c(ccc1=O)CC(N)CC2 (stereo unspecified) | -1.72%
7 | O=C(NCC1CC1)C1CCC2(CCNCC2)C1 (stereo unspecified) | 1.91%
8 | CC[C@@H]1N(CC2CCC2)CCC[C@]12CCC(=O)N2Cc1ccncc1 | 7.12%
9 | CCN1CCC2(CC1)CN(CCO)c1ccccc12 | -0.173%
10 | CO[C@@H]1CCN(c2ncccn2)[C@H]1Cc1ccccc1 | -0.651%
11 | O=C1CC(c2ccsc2)c2sc(C(=O)O)c(-c3ccc(F)cc3)c2N1 (stereo unspecified) | 4.4%
12 | COc1ccc(-n2ncc(C(=O)NCC3COC(C)(C)O3)c2N)cc1 (stereo unspecified) | 3.97%
13 | O=C(CCn1cc(Cl)cn1)Nc1ccc2c(c1)OCCO2 | -2.18%
14 | Cn1nc(C(=O)N2CCOCC2)cc1C(=O)Nc1ccc(Cl)cc1Cl | -7.41%
15 | Cc1nc(NC2CC(C)(C)NC(C)(C)C2)c2c(n1)c(C)nn2C | -11.5%
16 | Cc1ccnn1C(C)C(=O)Nc1cc(-c2ccncc2)[nH]n1 (stereo unspecified) | -10.7%
17 | CNc1ccc(C2CN(c3nc(C)cc(C)n3)CCO2)nc1 (stereo unspecified) | 0.575%
18 | Cc1cc(-c2ccc(=O)n(C3CCN(S(C)(=O)=O)CC3)n2)c(C)o1 | 3.62%
19 | O=C(O)[C@@H]1CCN(C(=O)c2ccccn2)[C@@H]1c1ccc(F)cc1 | 4.16%
20 | CC(C)N1CCC(c2n[nH]cc2S(C)(=O)=O)CC1 | -7.22%
21 | CC(=O)N1CCN(C(=O)C2CCN(c3cccnn3)C2)CC1 (stereo unspecified) | -17.6%
22 | CCC(CC)C(=O)N1CCN(Cc2cc(-c3ccncc3)nn2C)CC1 | -27.9%
23 | CCNc1nnc(SCc2nnc(C(C)(C)C)o2)s1 | -1.79%

Row | Compound | cytotoxicity at 10 µM
24 | COc1cccc(C(C)N2CCN(S(=O)(=O)CCCF)CC2)c1 (stereo unspecified) | 2.5%
25 | CCN1CCN(C(=O)c2cc(F)cc3nc(C)c(C)nc23)CC1 | -2.25%
26 | CC(C)CNC(=O)Nc1cccc(OCC#N)c1 | -0.353%
27 | CN(CC(=O)Nc1nc2c(s1)CCC2)C(=O)c1cccs1 | -10.3%
28 | CCn1nc(C)c(CNC(=O)NCC(C)(O)c2ccc(C)o2)c1C (stereo unspecified) | 10.5%
29 | COc1c(C)cnc(CNC(=O)c2cnc3onc(C)c3c2)c1C | 26.3%
30 | c1ccc(NCc2cccc(OCCN3CCOCC3)c2)nc1 | 0.174%
31 | N#Cc1cccnc1N1CCC(OCCc2ccccc2)CC1 | -11%
32 | O=C(NCc1ccccc1CN1CCCC1=O)Nc1nncs1 | -2.82%
33 | CCc1noc(C)c1C(=O)Nc1cnn(CC(=O)NC2CCCC2)c1 | -3.08%
34 | O=C(NCc1cccc(F)c1)NC1CCCN(c2ncccn2)C1 (stereo unspecified) | -0.7%
35 | CCOc1ncccc1NC(=O)c1cc(C)sc1C | -6.81%
36 | CC(C)CC(=O)N1CCCC1c1ccsc1 (stereo unspecified) | 2.96%
37 | Cc1cc(N2CCOCC2)ccc1NC(C)c1nc(C(C)C)no1 (stereo unspecified) | -12.3%
38 | CC(C)c1nc2c(n1C)CCN(CCS(=O)(=O)c1ccccc1)C2 | 5.11%
39 | Cc1cc(C(=O)N2CCC(NC(=O)c3cccnc3)CC2)c(C)o1 | -2.44%
40 | COC(=O)c1ccccc1NS(=O)(=O)c1c(C)nn(C)c1C | -4.12%
41 | Cc1cc(NCC(=O)NCC(F)(F)F)nc(-c2ccncc2)n1 | 6.45%
42 | CC(C)Cc1nc(COc2ccc(N(C)C(N)=O)cc2)no1 | 30.5%
43 | CC(C)c1nnc(CN(C)C(c2ccc(F)cc2)c2cccnc2)o1 (stereo unspecified) | 4.11%
44 | Cc1c(Cl)cccc1S(=O)(=O)NCc1cnc(N(C)C)n1C | -6.31%
45 | NC(=O)CN(Cc1ccc(Br)cc1)C(=O)c1cccnc1 | 9.49%
46 | Cc1cccc(NC(=O)N(CCC(F)(F)F)C[C@H](O)CO)c1 | 4.3%

Row | Compound | cytotoxicity at 10 µM
47 | CCCn1ccc2cc(NC(=O)CC3CCCO3)ccc21 (stereo unspecified) | -3.45%
48 | COc1ccccc1CN(Cc1nc(CC(C)C)no1)C1CC1 | 4.93%
49 | CC(O)CN1CCN(C(=O)CCOc2ccccc2F)CC1 (stereo unspecified) | 3.66%
50 | Cc1nc(C2CCCN2C(=O)CCCOc2cccc(F)c2)no1 (stereo unspecified) | 5.09%
51 | Cc1ccc(C(=O)NCCS(C)(=O)=O)c(=O)[nH]1 | -9.32%
52 | CC(=O)Nc1c(C)cnn1Cc1cc(F)ccc1F | 25.3%
53 | FC(F)(F)COCCN1CCCC(c2noc(C3CC3)n2)C1 (stereo unspecified) | 3.3%
54 | O=C(NCc1ccccc1CN1CCC(O)CC1)Nc1ccncc1 | -13.1%
55 | Fc1ccc2c(c1)C(NCc1nnc3n1CCCCC3)CCCO2 (stereo unspecified) | -9.52%
56 | Cc1cc(CN(C)C(=O)C2CCCN(C(=O)c3cccs3)C2)no1 (stereo unspecified) | -17%
57 | CS(=O)(=O)NCC1CCCN(C(=O)Nc2cccnc2N2CCCC2)C1 (stereo unspecified) | 3.85%
58 | CC(C)NC(=O)Nc1ccc(CS(=O)(=O)C(C)(C)C)cc1 | -1.97%
59 | COCCN1C(=O)CC(N2CCN(c3ccc(OC)cc3)CC2)C1=O (stereo unspecified) | -12.6%
60 | O=C(O)c1cc(-c2cncnc2)cc(S(=O)(=O)N2CCCCCC2)c1 | 5.38%
61 | CCC(=O)N1CCCC(c2nc(-c3cccnn3)no2)C1 (stereo unspecified) | -6.45%
62 | O=C(O)[C@@H]1CN(C(=O)CSCC2CC2)C[C@H]1c1ccncc1 | -17.6%
63 | CN(C)S(=O)(=O)NCc1cccnc1Oc1ccc(F)c(F)c1 | 3.05%
64 | CCc1ccc(CN2CCC(c3ccccc3C(=O)O)C2)nc1 (stereo unspecified) | 1.69%
65 | CCC(=O)N1CCCC(C(=O)NCc2noc(Cc3ccccc3)n2)C1 (stereo unspecified) | -1.15%
66 | CCn1c(CN(C)C)nnc1C1CCN(Cc2ccc(Cl)cc2F)CC1 | -2.53%
67 | Cc1ccc(N2CCC(C(=O)O)(n3ccc(C(C)C)n3)CC2)nn1 | -3.64%
68 | COc1ccnc(N2CCC3(CC2)[C@H](O)C[C@@H]3OCCN(C)C)n1 | 1.03%
69 | COc1ccccc1-n1nc(CC(C)C)nc1Cc1nnc(N)s1 | 6.17%

Row | Compound | cytotoxicity at 10 µM
70 | Cc1c(NC(=O)N(C)CCCc2cnn(C)c2)cnn1C | -1.23%
71 | NC(=O)N1CCCC(c2nc(-c3cccnn3)no2)C1 (stereo unspecified) | -1.31%
72 | CCC[C@H]1CN(C(=O)CCn2ccccc2=O)C[C@@H]1NS(C)(=O)=O | 5.35%
73 | CC(C)S(=O)(=O)N1CCCC(c2cccc(C(=O)O)c2)C1 (stereo unspecified) | -2.18%
74 | Cc1ccc(C2(CN(C)Cc3snnc3C)CCNCC2)nc1 | -0.355%
75 | Cc1nc(-c2c(-c3ccccc3)ncn2[C@H]2C[C@@H](C(=O)O)N(C)C2)co1 | 0.024%
76 | CNCCN1C(=O)CC[C@H]2CN(c3ncc(F)cn3)CC[C@H]21 | 1.68%
77 | O=C(O)c1cc2n(n1)CCCN(C(=O)CCc1c[nH]c3ccccc13)C2 | 3.77%
78 | COCCN1CCCC2(CCN(c3cc(C)c(C#N)c(C)n3)C2)C1=O (stereo unspecified) | 2.7%
79 | CCCn1cc(-c2cc(C(=O)N(C)C)c3cccc(C)c3n2)cn1 | 5.11%
80 | CN(Cc1cnc(N)nc1)CC1CCCN(CCc2ccc(Cl)cc2)C1 (stereo unspecified) | -0.849%
81 | COCCN(Cc1sccc1C)C(=O)C1CCN(C(C)C)CC1 | -2.72%
82 | N#Cc1cccc(C(=O)N2CCCC(C(=O)CCc3ccccc3)C2)c1 (stereo unspecified) | 0.488%
83 | CN(CCCc1cnn(C)c1)C(=O)C1CCC(=O)N(C2CCCC2)C1 (stereo unspecified) | 5.89%
84 | Cc1cc(C)c2nc(CN[C@H]3CCCNC3)cc(O)c2c1 | 4.09%
85 | CCS(=O)(=O)N1CCN(c2cc(-n3cnc(C)c3C)nc(C)n2)CC1 | 0.599%
86 | Cc1nc(N2CCCCC2)ncc1C(=O)N1CC(C)(C)[C@@](C)(O)C1 | 1.41%
87 | COc1cccc(CN2CCC(c3nccn3C(C)C)CC2)c1 | -8.37%
88 | Cc1cc(C)c(C(=O)N2CCOCC2c2c(C)n[nH]c2C)o1 (stereo unspecified) | -4.01%
89 | CN(Cc1ccccc1)CC(O)Cn1cnc2cc(F)ccc2c1=O (stereo unspecified) | -5.28%
90 | O=C(NCC1CCOC1)Nc1ccc(Oc2cccc(F)c2)nc1 (stereo unspecified) | -5.01%
91 | Cc1ccc(-c2cc(C(=O)NCCN3CCCS3(=O)=O)[nH]n2)cc1 | -7.57%
92 | COCc1ccc(C(=O)N2CCN(CC(C)O)CC2)cc1 (stereo unspecified) | 0.0264%

Row | Compound | cytotoxicity at 10 µM
93 | O=S(=O)(CCN1CCCCC1Cn1cncn1)c1ccccc1 (stereo unspecified) | 10.4%
94 | CCc1n[nH]c(C2CN(C(=O)c3cnn(CC)c3)CCO2)n1 (stereo unspecified) | -2.87%
95 | Cc1nc(CN(C)C2CCN(CCc3ccc4c(c3)CCO4)C2)no1 (stereo unspecified) | -12%
96 | CN(Cc1coc(-c2ccccc2)n1)CC1CCCN1c1cccnn1 (stereo unspecified) | -10.4%
97 | CCc1nc(CN2CCCN(C(=O)c3occc3C)CC2)cs1 | -21.9%
98 | O=C(NCCn1nc2ccccn2c1=O)c1cc(-c2ccccc2)[nH]n1 | -28.5%
99 | Cc1cn2nc(N3CCCC3Cn3cncn3)sc2n1 (stereo unspecified) | -18.3%
100 | O=C(CCSc1ccccc1)NS(=O)(=O)c1ccc2c(c1)OCCO2 | -5.69%
101 | CC(=O)N1CCN(C(=O)CCCc2nc(C(C)C)no2)CC1 | -9.34%
102 | COc1ccc(OCCN(C)C(=O)NC(C)c2nncn2C)cc1 (stereo unspecified) | 1.08%
103 | O=C(NC1COC2(CCN(Cc3ccccn3)CC2)C1)c1ccccn1 (stereo unspecified) | -4.74%
104 | Cn1cncc1C(=O)N1CCOC2(COCCN(CC3CC3)C2)C1 (stereo unspecified) | 9.17%
105 | CCN1CC2(CC1=O)CN(Cc1ccccn1)CCN(C(C)=O)C2 (stereo unspecified) | -1.07%
106 | COCC1CN(Cc2ccc(C)o2)Cc2nnn(CC3CC3)c21 (stereo unspecified) | -9.96%
107 | O=C(NCC1CC1)c1n[nH]c2c1CNCC2 | 4.14%
108 | c1ccc(CN2CCN3C[C@H](Oc4cncnc4)C[C@H]3C2)nc1 | -99.8%
109 | CNC(=O)[C@@H](C1CCCCC1)N1CCC[C@H]1C(=O)N(C)CCN(C)C | -0.39%
110 | Cc1ccc(CN2CC[C@@H](NS(C)(=O)=O)[C@@H]2Cc2ccncc2)o1 | -3.18%
111 | CCn1cc(-n2cc3nc(N)[nH]cc-3c2=O)cn1 | 3.15%
